Kir21 inh: Kir2.1 (mouse) channel inhibition; 310,000 compounds, 0.85% hits; P35561; B-score at 10 µM; HEK293-Kir2.1, FluxOR thallium flux fluorescence; active compounds read low; AID 1672;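 active = fluorescence ratio B-score at or below minus 3 SD of library scores, with starting-brightness B-score within 2 SD, cut at about -4.2 in these data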;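 note: channel flux triggered by added potassium and thallium sulfate stimulus; B-score of peak minus minimum fluorescence over baseline after thallium stimulus; more negative B-score means stronger Kir2.1 block with less thallium influx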
KCNQ1 pot: human KCNQ1 channel potentiation or activation. P51787. CHO-K1 KCNQ1, thallium flux FluxOR fluorescence; active compounds read high. B-score at 10 µM. 310,000 compounds, 0.35% hits;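 active = fluorescence ratio B-score, a plate-corrected score, at least three library SD, with initial intensity B-score within 5 SD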
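Doses: Single concentration per compound, DMSO matched to controls | Test system: KCNQ1-transfected CHO-K1 cells | Timing: 90 min dye loading and 20 min compound exposure, both at room temperature | Measured by: Kinetic FluxOR thallium fluorescence, 10-s 1-Hz baseline, 110-s post-stimulus read | Medium: Assay buffer with matched DMSO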
hERG protect: shields human hERG channel from block by proarrhythmic agents. activation (rescue from dofetilide block), less the hit threshold, % at 10 µM. Q12809. CHO-hERG, FluxOR thallium flux, dofetilide IC70 present. AID 1511. 310,000 compounds, 0.51% hits;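 active = activation above the mean of controls blocked by dofetilide plus 5 SD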;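 note: thallium influx through hERG after potassium depolarization seen as dye fluorescence rise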
KCNK3 block: human KCNK3 channel inhibition, primary screen | B-score at 10 µM | CHO-KCNK3 thallium flux, FluxOR fluorescence; active compounds read low | O14649 | AID 602410 | 340,000 compounds, 0.84% hits;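 active = B-score under library mean minus 4 SD, starting fluorescence ratio at most library mean plus 5 SD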;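 note: more negative B-score means stronger inhibition of thallium flux through KCNK3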
KCNK9 block: human KCNK9 channel inhibition. Q9NPC2. HEK293 KCNK9, FluxOR thallium flux fluorescence; active compounds read low. B-score at 10 µM. 310,000 compounds, 1.2% hits;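 active = ratio B-score over 3 SD below the library mean, with starting fluorescence within 5 SD of its mean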;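 note: negative B-score means less thallium flux so channel inhibition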
Target sequence (Q9NPC2 whole entry, looked up): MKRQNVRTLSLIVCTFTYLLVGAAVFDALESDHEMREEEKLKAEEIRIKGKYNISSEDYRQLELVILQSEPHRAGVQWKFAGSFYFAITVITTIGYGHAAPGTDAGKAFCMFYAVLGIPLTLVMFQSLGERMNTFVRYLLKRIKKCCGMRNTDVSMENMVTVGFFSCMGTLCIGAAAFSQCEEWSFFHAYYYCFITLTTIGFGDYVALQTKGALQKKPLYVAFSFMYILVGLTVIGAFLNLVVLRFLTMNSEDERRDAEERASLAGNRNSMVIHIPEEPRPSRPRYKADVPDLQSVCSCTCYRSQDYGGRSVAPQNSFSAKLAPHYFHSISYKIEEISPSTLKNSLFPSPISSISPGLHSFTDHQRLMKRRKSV
KCNQ1 block: inhibitors of human KCNQ1 potassium channel | P51787 | CHO-K1 KCNQ1, FluxOR thallium flux fluorescence; active compounds read high | B-score at 10 µM | 310,000 compounds, 1.3% hits | AID 2642;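 active = compounds whose thallium flux B-score, printed positive for inhibition, exceeds three library SD while starting fluorescence stays within three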;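 note: channel opened by potassium depolarization with thallium stimulus after 20 min compound exposure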
* hit, by the source's call; i = inactive; nt = no result shown. The list is not random: actives were taken first. Their share in the collection is about 3.7%.

SMILES	Kir21 inh	KCNQ1 pot	hERG protect	KCNK3 block	KCNK9 block	KCNQ1 block
O=C(CCCN1C(=O)/C(=C/c2ccc(F)cc2)SC1=S)NCCCn1ccnc1	-4.7*	i	-14	i	i	i
COc1ccc([C@H]2CC(=O)C=C(c3ccc(SC)cc3)C2)cc1	nt	nt	nt	i	nt	nt
Cc1ccc(C)c(NC(=O)CCN2CCc3ccccc3C2)c1	-2.8	i	-10	i	i	i
Cc1ccc(S(=O)(=O)NC(C(=O)Oc2ccc3c(C(F)(F)F)cc(=O)oc3c2)c2ccccc2)cc1 (centres undefined)	-3.4	i	-12	i	i	6*
COc1ccc(-c2cc(C(F)(F)F)n3ncc(C(=O)NCc4ccco4)c3n2)cc1	-1.2	i	-6	i	i	i
O=C(N/N=C/c1ccccn1)c1cc(-c2ccc(Cl)cc2)nc2ccccc12	-0.24	i	-11	i	i	i
O=Cc1ccc(-c2cc(Cl)ccc2Cl)[nH]1	-0.8	i	-1	i	-6.7*	i
CC(C)Nc1nc(Oc2ccc(Cl)cc2Cl)cc(C(F)(F)F)n1	1.6	i	-10	i	i	7*
Cc1ccc(CNC(=O)C2CCCN(c3nc(C)cc(C)n3)C2)cc1 (centres undefined)	2	i	-1	i	i	i
COc1ccc(C(CCNC(C)c2ccccc2)c2ccc(F)cc2)cc1 (centres undefined)	-7.5*	i	-25	i	i	i
Clc1ccc(CN2CCC(c3nc4ccc(Cl)cc4[nH]3)CC2)cc1	-8*	i	-13	i	i	i
CCOC(=O)c1c(-c2ccccc2)oc2ccc(OCC(O)CNCCN(C)C)cc12 (centres undefined)	-5.2*	i	-11	i	i	i
C=CCn1c(SCc2ccc(C#N)cc2)nnc1-c1ccccc1	-3.3	i	-10	i	i	i
O=C(Nc1ccc(Cl)cc1C(F)(F)F)C(Sc1nnc(-c2cccs2)o1)c1ccccc1 (centres undefined)	1.9	i	-12	i	i	6*
Cc1nc(CSc2ccccc2)cc(=O)[nH]1	-0.53	i	-14	i	i	i
CCCN1C(=O)c2ccccc2NC1c1ccc(Cl)c(Cl)c1 (centres undefined)	-1.1	i	-5	i	i	i
COc1ccc(CCN2CC(C(=O)NCc3nc4ccccc4n3C)CCC2=O)cc1 (centres undefined)	-0.29	i	-9	i	i	i
N#C/C(=C/c1ccc(N2CCOCC2)o1)C(=O)Nc1ccccc1	-3.7	i	-34	i	-6.6*	i
CCCCCOC(=O)c1ccc(OC(=O)c2cncc(Br)c2)cc1	-0.42	i	-3	i	i	i
Cc1cc(Cl)c(S(=O)(=O)N/N=C/c2ccc3c(c2)OCO3)c(Cl)c1	0.88	i	-11	i	i	10*
CSc1ccc(CN(C)C(=O)C(Cc2ccccc2)NC(=O)c2ccccc2)cc1 (centres undefined)	-0.41	i	-21	i	i	i
CC1CN(C(=O)c2cccc(S(=O)(=O)N3CCN(c4ccc(F)cc4)CC3)c2)CC(C)O1 (centres undefined)	-0.7	i	-8	i	i	i
O=S(=O)(Nc1cc(S(=O)(=O)N2CCOCC2)ccc1Cl)c1ccccc1	nt	nt	nt	i	nt	nt
C=CCn1c(COc2ccc(Cl)cc2)nnc1SCc1ccc(C#N)cc1	-4	i	4.8*	i	i	i
Cc1[nH]c2ccccc2c1C1=CC(=O)C=CC1=O	nt	nt	nt	-9.2*	nt	nt
SMILES	Kir21 inh	KCNQ1 pot	hERG protect	KCNK3 block	KCNK9 block	KCNQ1 block
CCn1c(SCC(=O)OCC(=O)N2c3ccccc3NC(=O)C2(C)C)nnc1-c1ccco1	-1.5	i	7.0*	i	i	i
O=C(O)C1C2CCC(O2)C1C(=O)NCc1ccc(Cl)cc1 (centres undefined)	-0.19	i	1	i	i	i
Cc1ccc(C(=O)OCC(=O)NCc2cccc(Cl)c2)cc1S(=O)(=O)N1CCCCC1	nt	nt	nt	i	nt	nt
CN(/N=C/c1cc(Cl)cc(Cl)c1O)C(=S)NC(C)(C)C	0	i	-21	i	i	13*
c1ccc(Oc2nc(N3CCOCC3)nc(N3CCOCC3)n2)cc1	0.86	i	-13	i	i	i
CCC(C)(C)n1nnnc1C(c1ccc(C)cc1)N(Cc1ccco1)Cc1cccs1 (centres undefined)	0.02	i	-3	i	-6.9*	i
Cc1ccsc1CN(C)CC(=O)NCC(=O)Nc1ccc(F)cc1	nt	nt	nt	i	nt	nt
CC(=O)c1cccc(NC(=O)C(=O)Nc2cccc3ccccc23)c1	-1.2	i	5.2*	i	i	i
Oc1c(N=NC(=S)Nc2ccccc2F)c2ccccc2n1Cc1ccccc1	-1.1	10*	59*	i	i	i
Cc1ccc(Sc2ncccc2COC(=O)Nc2c(C)cccc2C)cc1	-4.6*	i	-6	i	i	i
Nc1cnn(C2CCCO2)c(=O)n1 (centres undefined)	-0.05	i	-15	i	i	i
CN(C)CCn1c(=N)n(CC(O)c2ccc(Cl)c(Cl)c2)c2ccccc21 (centres undefined)	-6.9*	i	-17	i	i	i
CCCC(=O)Nc1sc2c(c1C(=O)OCC)CC(C)(C)OC2	-0.55	i	-14	i	i	i
Cc1ccc(-c2csc(/C(C#N)=C(\O)CCl)n2)cc1	1.7	i	-20	i	i	6*
S=c1[nH]c2ccc(Cl)cc2s1	0.39	69*	53*	i	i	i
Cc1ccc2c(c1)c1n[nH]c(=S)nc1n2CCc1ccccc1	2.4	i	-1	i	i	i
CCCCNc1c(-c2ccc(SC(C)CC)c(OC)c2)nc2ccc(Cl)cn12 (centres undefined)	nt	nt	nt	i	nt	nt
CCOc1ccc(NC(=O)Nc2cccc(C(=O)O)c2)cc1	-1	i	-2	i	i	i
CCc1ccc(-c2nc(SCC(=O)N3CCOCC3)n[nH]2)cc1	-1.4	i	10*	i	i	i
COc1ccccc1C(CNC(=O)C(C)Oc1ccc(Br)cc1)N1CCCC1 (centres undefined)	-5.8*	i	-8	i	i	i
c1ccc(-c2csc(N3CCOCC3)n2)cc1	-1.8	i	-11	i	i	i
